# Measured values collected from several papers.
# Compare with care: the assays were run in different laboratories.
Structure (SMILES),target,test,test system,conditions,endpoint,value
O=c1ccc2ccc3occc3c2o1,"Aldehyde dehydrogenase, mitochondrial (ALDH2, Homo sapiens, UniProt P05091)","enzyme activity, inhibitor, absorbance",,10 µM,activity vs control,95.2%
COc1ncccc1-c1cnn2ccc(N3CCN(C(=O)OC(C)C)CC3)nc12,"Serine/threonine-protein kinase 38-like (STK38L, Homo sapiens, UniProt Q9Y2H1)","binding, competition with immobilised ligand",,1 µM,remaining binding,100%
Nc1ncc(-c2nc(N3CCOCC3)nc(N3CCOCC3)n2)c(C(F)F)n1,"Cyclin-dependent kinase 3 (CDK3, Homo sapiens, UniProt Q00526)","binding, competition with immobilised ligand",,10 µM,remaining binding,88%
CCN(CC)CCCC[C@H](NC(=O)[C@H](CC(C)C)NC(=O)[C@H](C)NC(=O)[C@H](Cc1ccccc1)NC(=O)c1ccc(C(C)(C)C)cc1)C(=O)N[C@@H](CO)C(=O)OC,"Protein polybromo-1, bromodomain (PBRM1, Homo sapiens, UniProt Q86U86)","thermal stability, DSF",,25 µM,ΔTm,-0.15 °C
Cc1nn(C)cc1-c1nc2c(N3CCN(Cc4ccc(Cl)cc4)CC3)c(Cl)cnc2[nH]1,"Tyrosine-protein kinase Tec (TEC, Homo sapiens, UniProt P42680)","binding, competition with immobilised ligand",,1 µM,remaining binding,100%
C#Cc1n[nH]c2c(-c3cn(C(C)c4ccccn4)c(=O)[nH]c3=O)cc(F)cc12 (centres unmarked),"Insulin receptor (INSR, Homo sapiens, UniProt P06213)","enzyme activity, inhibitor",,1 µM,inhibition,8.5%
CC1CCCN(c2ncc(Cl)c(Nc3ccc4c(c3)n(CCC(C)(C)O)c(=O)n4C)n2)C1 (centres unmarked),"B-cell lymphoma 6 protein (BCL6, Homo sapiens, UniProt P41182)","protein level, degrader",SU-DHL-4,,Dmax,85%
C=C=CCN,"Primary amine oxidase, liver isozyme (Bos taurus, UniProt Q29437)","enzyme activity, inhibitor, fluorescence",,,kinact/KI,9220 M⁻¹ s⁻¹
CCCCCCCCCCCCCC(=O)O[C@@H]1[C@@H](C)[C@@]2(O)[C@@H](C=C(CO)C[C@]3(O)C(=O)C(C)=C[C@@H]23)[C@@H]2C(C)(C)[C@]12OC(C)=O,"Adenosine receptor A2b (Adora2b, Rattus norvegicus, UniProt P29276)","cAMP, agonist",H9c2,,Emax,19.6%
CC[C@]1(O)C[C@H]2CN(CCc3c([nH]c4ccccc34)[C@@](C(=O)OC)(c3cc4c(cc3OC)N(C=O)[C@H]3[C@@](O)(C(=O)OC)[C@H](OC(C)=O)[C@]5(CC)C=CCN6CC[C@]43[C@@H]65)C2)C1,"Organic cation/carnitine transporter 2 (SLC22A5, Homo sapiens, UniProt O76082)","transporter uptake, inhibitor",HEK293,100 µM,remaining activity,33.6%
c1ccc(C(NCCNC(c2ccccc2)c2ccccc2)c2ccccc2)cc1,"Collagenase 3 (MMP13, Homo sapiens, UniProt P45452)","enzyme activity, inhibitor",,10 µM,inhibition,-10%
